The values that follow come from ChEMBL document CHEMBL4602650, “Quinolone-N-acylhydrazone hybrids as potent Zika and Chikungunya virus inhibitors” (Bioorg Med Chem Lett, 2020).

pEC50: −log10 of the molar value. Activity calls are given as the source filed them. The rule behind the calls is not given here.

The subject of data set [1] is Chikungunya virus. Put plainly: Antiviral activity against Chikungunya virus infected in African green monkey Vero cells assessed as reduction in viral replication treated with compound at 1 hr post-viral infection. It is filed as functional, organism-based. The procedure, abridged:
(§1)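 Vero cells infected at MOI 0.1 and given 1 h for viral adsorption, then treated with increasing compound concentrations. EC50 is the concentration reducing viral replication by 50% versus infected controls. Mean ± SD of three independent experiments.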

The nature of data set [2]: Cytotoxicity against African green monkey Vero cells assessed as reduction in cell viability by MTT assay. It is filed as cell-based. Particulars: chlorocebus sabaeus. The method in brief: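 Vero cell viability tested over 100–2000 µM. CC50 is the concentration reducing viability by 50% versus untreated controls. Mean ± SD of 3 independent experiments.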
Data set [3] deals with Zika virus. Kind of data set: Antiviral activity against Zika virus infected in African green monkey Vero cells assessed as reduction in viral replication at 10 uM treated with compound at 12 hrs post infection by plaque formation assay. The data set is classed as functional, organism-based.
Data set [4] is described as follows: Selectivity index, ratio of CC50 for African monkey Vero cells to EC50 for Chikungunya virus infected in African green monkey Vero cells. It is filed as toxicity. Particulars: read-out: Ratio CC50/EC50. The procedure, abridged: (§2)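 SI = CC50 in Vero cells divided by EC50 against the matching virus in Vero cells. Both values come from three independent experiments.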

Data set [5] deals with Zika virus. Kind of data set: Antiviral activity against Zika virus infected in African green monkey Vero cells assessed as reduction in viral RNA production. It is filed as functional, organism-based.
Data set [6] in a line: Selectivity index, ratio of CC50 for African monkey Vero cells to EC50 for Zika virus infected in African green monkey Vero cells. The data set is classed as toxicity. Particulars: read-out: Ratio CC50/EC50. The procedure, abridged:
as §2

Data set [7] has as its system Zika virus. Put plainly: Antiviral activity against Zika virus infected in African green monkey Vero cells assessed as reduction in viral replication treated with compound at 1 hr post-viral infection. It is filed as functional, organism-based. The procedure, abridged: as §1
Data set [8] relates to Zika virus. Kind of data set: Antiviral activity against Zika virus infected in African green monkey Vero cells assessed as reduction in viral replication at 10 uM treated with compound up to 6 hrs post infection by plaque formation assay. The data set is classed as functional, organism-based.
The nature of data set [9]: Ratio of RibavarinCC50 to compound CC50 for African green monkey Vero cells assessed as reduction in cell viability by MTT assay. Particulars: chlorocebus sabaeus. It is filed as cell-based.
Data set [10] has as its system Chikungunya virus. Kind of data set: Antiviral activity against Chikungunya virus infected in African green monkey Vero cells assessed as reduction in viral replication at 10 uM treated with compound up to 12 hrs post infection by plaque formation assay. It is filed as functional, organism-based.
Data set [11] has as its system Zika virus. Kind of data set: Antiviral activity against Zika virus infected in African green monkey Vero cells assessed as reduction in viral replication at 10 uM treated with compound at 6 hrs post infection by plaque formation assay. The data set is classed as functional, organism-based.
Data set [12] has as its system Chikungunya virus. Put plainly: Antiviral activity against Chikungunya virus infected in African green monkey Vero cells assessed as reduction in viral replication at 10 uM treated with compound at 16 hrs post infection by plaque formation assay. The data set is classed as functional, organism-based.
Data set [13] deals with Chikungunya virus. Kind of data set: Antiviral activity against Chikungunya virus infected in African green monkey Vero cells assessed as reduction in viral RNA production. The data set is classed as functional, organism-based.

For `O=C(N/N=C/c1ccccc1O)c1c[nH]c2ccc(Cl)cc2c1=O`, the pEC50 is 5.56 in the data set on Chikungunya virus [1] and 6.10 in the data set on Zika virus [7]. Besides, the CC50 in data set [2] is 1110 µM. Moreover, the outcome with Zika virus [3] and in the data set with Zika virus [8] was Active. Moreover, the selectivity ratio in data set [4] was 402; in data set [6], 1410; in [9] it was no less than 2. Also, the Activity entry with Zika virus [5] was “Dose-dependent effect”.
For `O=C(N/N=C/c1ccccc1O)c1c[nH]c2ccc(Br)cc2c1=O`, the pEC50 in the data set on Chikungunya virus [1] was 5.57; with Zika virus [7], 6.09. Also, in data set [2], the CC50 stood at 443 µM. The selectivity ratio was 164 in data set [4], 548 in data set [6] and no less than 2 in data set [9].
With `NC(=O)c1ncn([C@@H]2O[C@H](CO)[C@@H](O)[C@H]2O)n1` [RIBAVIRIN], the pEC50 was 5.62 in the data set with Chikungunya virus [1] and 5.40 in the data set with Zika virus [7]. Besides, the CC50 in data set [2] came to 297 µM. In addition, the selectivity ratio in [4] came to 122; in data set [6], 75.2. Also, the result in the data set on Chikungunya virus [10] and in the data set on Zika virus [11] was inactive.
As for `O=C(N/N=C/c1ccccc1O)c1c[nH]c2ccccc2c1=O`, the pEC50 with Chikungunya virus [1] was 5.55; in the data set with Zika virus [7], 6.12. For the same compound, the CC50 in data set [2] came to 502 µM. Besides, the selectivity ratio in data set [4] was 176; in data set [6], 661; in data set [9], no less than 2.
In the case of `O=C(N/N=C/c1ccccc1O)c1c[nH]c2ccc(F)cc2c1=O`, the figures for the pEC50 in the data set with Chikungunya virus [1] and in the data set on Zika virus [7] were 5.97 and 6.12, respectively. Also, the CC50 in data set [2] is 669 µM. Moreover, the result in the data set with Chikungunya virus [12] was inactive. In addition, the results for the selectivity ratio in data set [4], in data set [6] and in data set [9] were 632, 893 and no less than 2, respectively. Further, the result with Chikungunya virus [10] was Active. The Activity entry in the data set with Chikungunya virus [13] is “Dose-dependent effect”.

The pEC50 is the EC50 on a negative log10 scale, so that one unit is a factor of ten. What is called CC50 is the concentration at which the toxic effect on the cells reaches its halfway point.
